According to ChEMBL document CHEMBL4033651, “Exploration of flexible phenylpropylurea scaffold as novel cardiac myosin activators for the treatment of systolic heart failure” (Eur J Med Chem, 2017):

What was measured:
Rattus norvegicus [1] = test: Positive inotropic activity in Sprague-Dawley rat heart assessed as left ventricle fractional shortening at 2 to 16 ug/kg/min for 3 mins by echocardiographic analysis; format: functional
Procedure, shortened: (§1)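 Seven-week-old male Sprague-Dawley rats under 1.5 % isoflurane via nosecone. Drug given through a right internal jugular vein central line. Left ventricular fractional shortening and ejection fraction measured by echocardiography with and without sample, expressed as % increase.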

Bos taurus = species: Bos taurus; test: Activation of actin-stimulated bovine cardiac myosin S1 fragment ATPase activity in sarcomere at 10 uM after 10 mins by spectrophotometric analysis
Procedure, shortened: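 Bovine cardiac S1 myosin with actin thin filament complex at pCa 6.5, in 20 mM Tris HCl pH 7.5, 15 mM KCl, 6 mM MgCl2, 1 mM ATP. Compound at 10 μM, 10 min at room temperature. Stopped with Cytophos reagent; liberated phosphate read at 650 nm. % activity calculated relative to DMSO negative control, blank-corrected.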

Rattus norvegicus [2] = test: Effect on hemodynamic parameters in Sprague-Dawley rat heart assessed as end-diastolic pressure at 16 ug/kg/min (reference value: 7.68 to 9.64 mmHg); format: functional
Rattus norvegicus [3] = test: Effect on hemodynamic parameters in Sprague-Dawley rat heart assessed as end-diastolic pressure at 8 ug/kg/min (reference value: 7.68 to 9.83 mmHg); format: functional
Rattus norvegicus [4] = test: Positive inotropic activity in Sprague-Dawley rat heart assessed as fractional shortening at 16 ug/kg/min for 3 mins by echocardiographic analysis (reference value: 38.60 to 55.81%); format: functional; procedure, shortened: as §1
Rattus norvegicus [5] = test: Positive inotropic activity in Sprague-Dawley rat heart assessed as left ventricular posterior wall thickness end systole at 16 ug/kg/min for 3 mins by echocardiographic analysis (reference value: 2.07 to 2.46 mm); format: functional
Procedure, shortened: (§2)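 Male Sprague-Dawley rats, seven weeks old, anaesthetised with 1.5 % isoflurane given by nosecone. Compound infused through the right internal jugular vein, used as a central venous line. Left ventricular dimensions measured by echocardiography.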

Rattus norvegicus [6] = test: Effect on hemodynamic parameters in Sprague-Dawley rat heart assessed as heart rate at 8 ug/kg/min (reference value: 260 to 322 bpm); format: functional
Rattus norvegicus [7] = test: Positive inotropic activity in Sprague-Dawley rat heart assessed as left ventricular posterior wall thickness end diastole at 4 ug/kg/min for 3 mins by echocardiographic analysis (reference value: 0.88 to 1.54 mm); format: functional; procedure, shortened: as §2
Rattus norvegicus [8] = test: Positive inotropic activity in Sprague-Dawley rat heart assessed as left ventricular posterior wall thickness end systole at 4 ug/kg/min for 3 mins by echocardiographic analysis (reference value: 2.07 to 2.46 mm); format: functional; procedure, shortened: as §2
Rattus norvegicus [9] = test: Effect on hemodynamic parameters in Sprague-Dawley rat heart assessed as dPdT min at 16 ug/kg/min (reference value: -5462 to -4611 mmHg/s); format: functional
Rattus norvegicus [10] = test: Effect on hemodynamic parameters in Sprague-Dawley rat heart assessed as dPdT max at 8 ug/kg/min (reference value: 4162 to 5214 mmHg/s); format: functional
Rattus norvegicus [11] = test: Positive inotropic activity in Sprague-Dawley rat heart assessed as left ventricular internal diameter end diastole at 16 ug/kg/min for 3 mins by echocardiographic analysis (reference value: 5.66 to 7.80 mm); format: functional
Rattus norvegicus [12] = test: Effect on hemodynamic parameters in Sprague-Dawley rat heart assessed as end-systolic pressure at 16 ug/kg/min (reference value: 87.48 to 97.85 mmHg); format: functional
Rattus norvegicus [13] = test: Effect on hemodynamic parameters in Sprague-Dawley rat heart assessed as dPdT max at 16 ug/kg/min (reference value: 4162 to 5214 mmHg/s); format: functional
Rattus norvegicus [14] = test: Positive inotropic activity in Sprague-Dawley rat heart assessed as fractional shortening at 4 ug/kg/min for 3 mins by echocardiographic analysis (reference value: 38.60 to 55.81%); format: functional; procedure, shortened: as §1
Rattus norvegicus [15] = test: Positive inotropic activity in Sprague-Dawley rat heart assessed as left ventricular internal diameter end systole at 16 ug/kg/min for 3 mins by echocardiographic analysis (reference value: 2.50 to 4.78 mm); format: functional; procedure, shortened: as §2
Oryctolagus cuniculus = species: Oryctolagus cuniculus; test: Activation of actin-stimulated rabbit psoas skeletal muscle myosin S1 fragment ATPase activity at 100 uM after 10 mins by spectrophotometric analysis
Procedure, shortened: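 Rabbit skeletal S1 myosin with actin thin filament complex at pCa 6.5, in 20 mM Tris HCl pH 7.5, 15 mM KCl, 6 mM MgCl2, 1 mM ATP. Compound at single 100 uM dose, 10 min at room temperature. Cytophos stop; phosphate read at 650 nm. % activity versus blank-corrected DMSO control.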

Rattus norvegicus [16] = test: Positive inotropic activity in Sprague-Dawley rat heart assessed as left ventricular posterior wall thickness end diastole at 16 ug/kg/min for 3 mins by echocardiographic analysis (reference value: 0.88 to 1.54 mm); format: functional; procedure, shortened: as §2
Rattus norvegicus [17] = test: Positive inotropic activity in Sprague-Dawley rat heart assessed as ejection fraction at 2 to 16 ug/kg/min for 3 mins by echocardiographic analysis; format: functional; procedure, shortened: as §1
Rattus norvegicus [18] = test: Positive inotropic activity in Sprague-Dawley rat heart assessed as left ventricular posterior wall thickness end systole at 8 ug/kg/min for 3 mins by echocardiographic analysis (reference value: 2.07 to 2.46 mm); format: functional; procedure, shortened: as §2
Rattus norvegicus [19] = test: Positive inotropic activity in Sprague-Dawley rat heart assessed as left ventricular internal diameter end systole at 8 ug/kg/min for 3 mins by echocardiographic analysis (reference value: 2.50 to 4.78 mm); format: functional; procedure, shortened: as §2
Rattus norvegicus [20] = test: Positive inotropic activity in Sprague-Dawley rat heart assessed as left ventricular internal diameter end diastole at 4 ug/kg/min for 3 mins by echocardiographic analysis (reference value: 5.66 to 7.80 mm); format: functional; procedure, shortened: as §2
Rattus norvegicus [21] = test: Positive inotropic activity in Sprague-Dawley rat heart assessed as left ventricular posterior wall thickness end diastole at 8 ug/kg/min for 3 mins by echocardiographic analysis (reference value: 0.88 to 1.54 mm); format: functional; procedure, shortened: as §2
Gallus gallus = species: Gallus gallus; test: Activation of actin-stimulated chicken gizzard smooth muscle myosin S1 fragment ATPase activity at 100 uM after 10 mins by spectrophotometric analysis
Procedure, shortened: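 Chicken gizzard smooth muscle S1 myosin with actin plus tropomyosin at pCa 6.5, in 20 mM Tris HCl pH 7.5, 15 mM KCl, 6 mM MgCl2, 1 mM ATP. Compound at single 100 uM dose, 10 min at room temperature. Cytophos stop; phosphate read at 650 nm. % activity versus blank-corrected DMSO control.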

Rattus norvegicus [22] = test: Positive inotropic activity in Sprague-Dawley rat heart assessed as left ventricular internal diameter end diastole at 8 ug/kg/min for 3 mins by echocardiographic analysis (reference value: 5.66 to 7.80 mm); format: functional; procedure, shortened: as §2
Rattus norvegicus [23] = test: Positive inotropic activity in Sprague-Dawley rat heart assessed as ejection fraction at 16 ug/kg/min for 3 mins by echocardiographic analysis (reference value: 67.16 to 85.81%); format: functional; procedure, shortened: as §1
Rattus norvegicus [24] = test: Positive inotropic activity in Sprague-Dawley rat heart assessed as heart rate at 8 ug/kg/min for 3 mins by echocardiographic analysis (reference value: 281 to 347 bpm); format: functional
Rattus norvegicus [25] = test: Positive inotropic activity in Sprague-Dawley rat heart assessed as fractional shortening at 8 ug/kg/min for 3 mins by echocardiographic analysis (reference value: 38.60 to 55.81%); format: functional; procedure, shortened: as §1
Rattus norvegicus [26] = test: Positive inotropic activity in Sprague-Dawley rat heart assessed as heart rate at 4 ug/kg/min for 3 mins by echocardiographic analysis (reference value: 281 to 347 bpm); format: functional

COC(=O)N1CCN(Cc2cccc(NC(=O)Nc3ccc(C)nc3)c2F)CC1 [OMECAMTIV MECARBIL]
Activity (Rattus norvegicus [1]): 20.32%
Activity (Bos taurus): 58%
Activity (Rattus norvegicus [2]): 6.46 mmHg
Activity (Rattus norvegicus [3]): 6.21 mmHg
Activity (Rattus norvegicus [4]): 60.81%
Activity (Rattus norvegicus [5]): 2.77 mm
Activity (Rattus norvegicus [6]): 292 bpm
Activity (Rattus norvegicus [7]): 1.36 mm
Activity (Rattus norvegicus [8]): 2.81 mm
Activity (Rattus norvegicus [9]): -6342 mmHg/s
Activity (Rattus norvegicus [10]): 6143 mmHg/s
Activity (Rattus norvegicus [11]): 6.5 mm
Activity (Rattus norvegicus [12]): 108.91 mmHg
Activity (Rattus norvegicus [13]): 6867 mmHg/s
Activity (Rattus norvegicus [14]): 58.9%
Activity (Rattus norvegicus [15]): 2.55 mm
Activity (Oryctolagus cuniculus): 2.8%
Activity (Rattus norvegicus [16]): 1.36 mm
Activity (Rattus norvegicus [17]): 13.35%
Activity (Rattus norvegicus [18]): 2.68 mm
Activity (Rattus norvegicus [19]): 2.33 mm
Activity (Rattus norvegicus [20]): 6.41 mm
Activity (Rattus norvegicus [21]): 1.23 mm
Activity (Gallus gallus): -5.5%
Activity (Rattus norvegicus [22]): 5.97 mm
Activity (Rattus norvegicus [23]): 89.17%
Activity (Rattus norvegicus [24]): 370 bpm
Activity (Rattus norvegicus [25]): 61.03%
Activity (Rattus norvegicus [26]): 368 bpm

O=C(NCCCc1ccccc1)NCc1ccccc1
Activity (Rattus norvegicus [1]): 30.04%
Activity (Bos taurus): 53.3%
Activity (Rattus norvegicus [2]): 11.33 mmHg
Activity (Rattus norvegicus [3]): 10.71 mmHg
Activity (Rattus norvegicus [4]): 71.65%
Activity (Rattus norvegicus [5]): 3.03 mm
Activity (Rattus norvegicus [6]): 271 bpm
Activity (Rattus norvegicus [7]): 1.62 mm
Activity (Rattus norvegicus [8]): 2.24 mm
Activity (Rattus norvegicus [9]): -5405 mmHg/s
Activity (Rattus norvegicus [10]): 4644 mmHg/s
Activity (Rattus norvegicus [11]): 5.57 mm
Activity (Rattus norvegicus [12]): 94.26 mmHg
Activity (Rattus norvegicus [13]): 4740 mmHg/s
Activity (Rattus norvegicus [14]): 45.67%
Activity (Rattus norvegicus [15]): 1.58 mm
Activity (Oryctolagus cuniculus): 1.4%
Activity (Rattus norvegicus [16]): 1.71 mm
Activity (Rattus norvegicus [17]): 18.27%
Activity (Rattus norvegicus [18]): 2.68 mm
Activity (Rattus norvegicus [19]): 1.58 mm
Activity (Rattus norvegicus [20]): 5.57 mm
Activity (Rattus norvegicus [21]): 1.49 mm
Activity (Gallus gallus): -3.7%
Activity (Rattus norvegicus [22]): 5.97 mm
Activity (Rattus norvegicus [23]): 95.44%
Activity (Rattus norvegicus [24]): 412 bpm
Activity (Rattus norvegicus [25]): 73.53%
Activity (Rattus norvegicus [26]): 395 bpm
